Active and inactive are the calls of the source. The rule behind the calls is not given here.
Key:
Assay type in all cases: cell-based
[1] = molecular target: T1, von Hippel-Lindau disease tumor suppressor/Bromodomain-containing protein 7 (Homo sapiens) (UniProt Q9NPI1+P40337); assay: PROTAC activity at VHL/BRD7 in human Ri-1 cells assessed as BRD7 protein degradation at 100 nM incubated for 4 hrs by MS proteomics analysis
[2] = molecular target: T2, von Hippel-Lindau disease tumor suppressor/Bromodomain-containing protein 9 (Homo sapiens) (UniProt Q9H8M2+P40337); assay: PROTAC activity at VHL/BRD9 in human Ri-1 cells assessed as BRD9 protein degradation at 100 nM incubated for 4 hrs by MS proteomics analysis
Outline: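 RI-1 cells treated in triplicate with compound (100 nM) or DMSO for 4 h; whole-cell proteome quantified by MS (6273 proteins), fold change versus control with t-test P-values.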

[3] = molecular target: T2, von Hippel-Lindau disease tumor suppressor/Bromodomain-containing protein 9 (Homo sapiens); assay: PROTAC activity at VHL/BRD9 in human Ri-1 cells assessed as BRD9 protein degradation at 100 nM incubated for 4 hrs by Western blot analysis
Outline: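 Ri-1 cells exposed to compound for the stated time before harvest; BRD9, BRD7 and β-actin measured by Western blot, band intensities quantified and set against DMSO-treated control.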

[4] = molecular target: T1, von Hippel-Lindau disease tumor suppressor/Bromodomain-containing protein 7 (Homo sapiens); assay: PROTAC activity at VHL/BRD7 in human Ri-1 cells assessed as BRD7 protein degradation at 100 nM incubated for 4 hrs by Western blot analysis
[5] = molecular target: T3, DDB1- and CUL4-associated factor 15/Bromodomain-containing protein 9 (Homo sapiens) (UniProt Q9H8M2+Q66K64); assay: PROTAC activity at DCAF15/BRD9 in human HeLa cells assessed as remaining BRD9 protein level at 1 uM incubated for 4 hrs by Western blot analysis relative to control
[6] = molecular target: T3, DDB1- and CUL4-associated factor 15/Bromodomain-containing protein 9 (Homo sapiens); assay: PROTAC activity at DCAF15/BRD9 in human HeLa cells assessed as remaining BRD9 protein level at 1 uM incubated for 16 hrs by Western blot analysis relative to control
[7] = molecular target: T4, DDB1- and CUL4-associated factor 15/Bromodomain-containing protein 7 (Homo sapiens) (UniProt Q9NPI1+Q66K64); assay: PROTAC activity at DCAF15/BRD7 in human HeLa cells assessed as remaining BRD7 protein level at 1 uM incubated for 4 hrs by Western blot analysis relative to control
[8] = molecular target: T4, DDB1- and CUL4-associated factor 15/Bromodomain-containing protein 7 (Homo sapiens); assay: PROTAC activity at DCAF15/BRD7 in human HeLa cells assessed as remaining BRD7 protein level at 1 uM incubated for 16 hrs by Western blot analysis relative to control
[9] = molecular target: T2, von Hippel-Lindau disease tumor suppressor/Bromodomain-containing protein 9 (Homo sapiens); assay: PROTAC activity at VHL/BRD9 in human HeLa cells assessed as remaining BRD9 protein level at 1 uM incubated for 16 hrs by Western blot analysis relative to control
Outline: (§1)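 HeLa cells treated with compound for the stated time before harvest; BRD9, BRD7 and β-actin detected by Western blot with β-actin loading control; band intensities quantified.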

[10] = molecular target: T1, von Hippel-Lindau disease tumor suppressor/Bromodomain-containing protein 7 (Homo sapiens); assay: PROTAC activity at VHL/BRD7 in human HeLa cells assessed as remaining BRD7 protein level at 1 uM incubated for 4 hrs by Western blot analysis relative to control
[11] = molecular target: T1, von Hippel-Lindau disease tumor suppressor/Bromodomain-containing protein 7 (Homo sapiens); assay: PROTAC activity at VHL/BRD7 in human HeLa cells assessed as remaining BRD7 protein level at 1 uM incubated for 16 hrs by Western blot analysis relative to control
[12] = molecular target: T1, von Hippel-Lindau disease tumor suppressor/Bromodomain-containing protein 7 (Homo sapiens); assay: PROTAC activity at VHL/BRD7 in human HeLa cells assessed as protein degradation at 1 uM incubated for 4 hrs by Western blot analysis relative to control
[13] = molecular target: T2, von Hippel-Lindau disease tumor suppressor/Bromodomain-containing protein 9 (Homo sapiens); assay: PROTAC activity at VHL/BRD9 in human HeLa cells assessed as protein degradation at 1 uM incubated for 4 hrs by Western blot analysis relative to control; outline: as §1
[14] = molecular target: T1, von Hippel-Lindau disease tumor suppressor/Bromodomain-containing protein 7 (Homo sapiens); assay: PROTAC activity at VHL/BRD7 in human HeLa cells assessed as protein degradation at 1 uM incubated for 16 hrs by Western blot analysis relative to control
[15] = molecular target: T2, von Hippel-Lindau disease tumor suppressor/Bromodomain-containing protein 9 (Homo sapiens); assay: PROTAC activity at VHL/BRD9 in human HeLa cells assessed as protein degradation at 1 uM incubated for 16 hrs by Western blot analysis relative to control; outline: as §1

T1 sequence (P40337 whole entry, looked up): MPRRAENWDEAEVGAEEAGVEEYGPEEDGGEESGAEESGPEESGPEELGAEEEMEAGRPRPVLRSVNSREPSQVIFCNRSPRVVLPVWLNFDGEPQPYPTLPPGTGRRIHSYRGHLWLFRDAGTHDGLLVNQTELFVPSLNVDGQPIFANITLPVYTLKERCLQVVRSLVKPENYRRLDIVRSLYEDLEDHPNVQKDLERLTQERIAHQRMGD
T1 sequence (Q9NPI1 whole entry, looked up): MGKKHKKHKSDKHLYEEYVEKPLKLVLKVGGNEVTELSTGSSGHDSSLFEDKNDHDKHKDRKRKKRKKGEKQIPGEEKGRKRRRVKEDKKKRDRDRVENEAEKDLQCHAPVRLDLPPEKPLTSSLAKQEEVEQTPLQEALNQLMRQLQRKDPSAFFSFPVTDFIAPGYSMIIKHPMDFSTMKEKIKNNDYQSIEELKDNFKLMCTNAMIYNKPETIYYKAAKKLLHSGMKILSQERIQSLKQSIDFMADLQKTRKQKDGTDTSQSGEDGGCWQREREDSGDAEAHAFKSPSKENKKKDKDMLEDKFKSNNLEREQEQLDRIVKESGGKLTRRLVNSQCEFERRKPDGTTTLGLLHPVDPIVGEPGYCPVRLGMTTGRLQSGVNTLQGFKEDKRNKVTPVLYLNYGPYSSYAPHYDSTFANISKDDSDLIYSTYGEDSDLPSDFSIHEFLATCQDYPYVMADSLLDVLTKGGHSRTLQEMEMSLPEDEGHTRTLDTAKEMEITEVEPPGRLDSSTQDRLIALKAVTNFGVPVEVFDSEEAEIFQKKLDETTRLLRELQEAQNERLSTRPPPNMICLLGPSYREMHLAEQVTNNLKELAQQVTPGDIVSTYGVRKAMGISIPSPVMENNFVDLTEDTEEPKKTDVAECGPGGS
T2 sequence (P40337 whole entry, looked up): as the sequence (P40337 whole entry, looked up) above
T2 sequence (Q9H8M2 whole entry, looked up): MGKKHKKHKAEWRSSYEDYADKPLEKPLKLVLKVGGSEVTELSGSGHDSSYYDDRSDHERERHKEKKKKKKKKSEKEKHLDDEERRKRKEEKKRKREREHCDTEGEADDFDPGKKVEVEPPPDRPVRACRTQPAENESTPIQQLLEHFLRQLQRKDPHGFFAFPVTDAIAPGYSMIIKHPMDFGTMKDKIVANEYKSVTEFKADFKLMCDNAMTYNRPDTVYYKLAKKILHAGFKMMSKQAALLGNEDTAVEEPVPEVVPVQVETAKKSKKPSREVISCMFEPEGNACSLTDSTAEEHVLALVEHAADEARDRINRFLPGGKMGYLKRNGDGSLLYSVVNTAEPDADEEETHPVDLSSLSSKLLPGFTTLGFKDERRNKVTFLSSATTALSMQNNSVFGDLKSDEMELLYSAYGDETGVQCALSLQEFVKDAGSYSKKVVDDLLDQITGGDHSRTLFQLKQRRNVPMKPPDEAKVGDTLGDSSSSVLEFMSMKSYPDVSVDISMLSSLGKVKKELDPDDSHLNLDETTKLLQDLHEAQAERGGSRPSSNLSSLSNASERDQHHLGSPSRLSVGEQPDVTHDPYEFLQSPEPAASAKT
T4 sequence (Q66K64 whole entry, looked up): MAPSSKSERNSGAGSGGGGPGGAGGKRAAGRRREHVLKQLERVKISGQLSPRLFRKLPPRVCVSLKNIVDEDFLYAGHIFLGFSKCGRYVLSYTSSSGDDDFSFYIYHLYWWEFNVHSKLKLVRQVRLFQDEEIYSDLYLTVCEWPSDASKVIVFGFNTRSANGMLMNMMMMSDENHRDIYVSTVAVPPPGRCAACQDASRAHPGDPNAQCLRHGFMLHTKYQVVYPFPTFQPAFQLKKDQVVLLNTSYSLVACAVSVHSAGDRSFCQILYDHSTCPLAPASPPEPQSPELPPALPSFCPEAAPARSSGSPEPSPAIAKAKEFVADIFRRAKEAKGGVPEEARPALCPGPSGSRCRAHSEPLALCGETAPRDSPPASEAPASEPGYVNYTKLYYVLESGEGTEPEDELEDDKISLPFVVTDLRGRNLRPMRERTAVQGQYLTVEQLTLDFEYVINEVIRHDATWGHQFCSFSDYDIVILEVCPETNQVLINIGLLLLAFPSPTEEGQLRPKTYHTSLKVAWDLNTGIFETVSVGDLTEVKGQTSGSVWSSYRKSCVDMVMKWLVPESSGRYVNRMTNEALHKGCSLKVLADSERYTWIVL
T4 sequence (Q9NPI1 whole entry, looked up): as the sequence (Q9NPI1 whole entry, looked up) above
T3 sequence (Q66K64 whole entry, looked up): as the sequence (Q66K64 whole entry, looked up) above
T3 sequence (Q9H8M2 whole entry, looked up): as the sequence (Q9H8M2 whole entry, looked up) above

## COc1cc(-c2cn(C)c(=O)c3cnccc23)cc(OC)c1CN1CCN(CCCCCOc2cc(-c3scnc3C)ccc2CNC(=O)[C@@H]2C[C@H](O)CN2C(=O)[C@@H](NC(=O)C2(F)CC2)C(C)(C)C)CC1
[1]
  Activity: inactive
[2]
  Activity: inactive
[3]
  Activity: inactive
[4]
  Activity: inactive

## COc1cc(-c2cn(C)c(=O)c3cnccc23)cc(OC)c1CN1CCN(CCOCCOCC(=O)NCc2ccc(S(=O)(=O)Nc3cccc4c(Cl)c[nH]c34)cc2)CC1
[5]
  Activity: 125%
[6]
  Activity: 81%
[7]
  Activity: 101%
[8]
  Activity: 86%

## COc1cc(-c2cn(C)c(=O)c3cnccc23)cc(OC)c1CN1CCN(CCOCCOCCOCCOCC(=O)N[C@H](C(=O)N2C[C@H](O)C[C@H]2C(=O)NCc2ccc(-c3scnc3C)cc2)C(C)(C)C)CC1
[9]
  Activity: 78%
[10]
  Activity: 81%
[11]
  Activity: 73%
[12]
  Activity: 20%
[13]
  Activity: 20%
[14]
  Activity: 30%
[15]
  Activity: 30%

From ChEMBL document CHEMBL5260840 (J Med Chem, 2019)
